Converted amounts (≈) assume the structure as drawn. Blank lines part the entries; values can stand above or below the compound they belong to. The source made the active and inactive calls. No cut-off for these calls is given here.
Key:
[1] = biological target: T1, Bile acid receptor (Homo sapiens) (UniProt Q96RI1); assay: Agonist activity at human full length FXR expressed in HeLa cells cotransfected with pSG5-human RXR at 50 uM after 24 hrs by Dual-Glo luciferase reporter gene assay; type: cell-based
T1 sequence (whole entry): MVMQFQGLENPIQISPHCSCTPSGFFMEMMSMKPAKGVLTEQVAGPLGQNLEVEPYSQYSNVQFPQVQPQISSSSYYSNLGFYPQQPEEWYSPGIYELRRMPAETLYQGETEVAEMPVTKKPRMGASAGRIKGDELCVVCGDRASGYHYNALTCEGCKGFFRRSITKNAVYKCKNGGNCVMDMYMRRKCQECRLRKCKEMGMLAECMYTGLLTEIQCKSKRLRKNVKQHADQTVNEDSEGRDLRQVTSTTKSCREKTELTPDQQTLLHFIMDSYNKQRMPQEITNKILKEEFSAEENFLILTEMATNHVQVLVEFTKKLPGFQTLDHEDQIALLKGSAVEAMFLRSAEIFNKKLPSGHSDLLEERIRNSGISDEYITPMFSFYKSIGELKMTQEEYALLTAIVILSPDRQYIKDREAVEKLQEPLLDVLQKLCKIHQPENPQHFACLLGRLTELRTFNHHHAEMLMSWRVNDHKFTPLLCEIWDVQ
Summary of the method: (§1)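 HeLa cells, seeded 8,000/well 24 h ahead, calcium phosphate transfected with pcDNA3-hFXR (CMV), pSG5-hRXR, BSEP-promoter firefly luciferase and pRL-SV40 renilla control. Medium at 0.5% charcoal-stripped FCS; compound in 0.1% DMSO for 24 h. Dual-Glo firefly/renilla ratio, expressed relative to 3 µM GW4064. Triplicate wells, ≥3 independent runs.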

[2] = Solubility of the compound in 1% aqueous DMSO solution by HPLC analysis; type: physicochemical
[3] = test system: HepG2; assay: Cytotoxicity against human HepG2 cells at 50 uM after 48 hrs by LDH assay (reference value: 0%); type: cell-based; settings: hepg2, 48 h
Summary of the method: (§2)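 HepG2 at 3*10⁴ cells/well, moved to 1% charcoal-stripped FCS medium after 24 h, then compound for 48 h. Triton X-100 (2%) added 2 h before reading as 100% lysis control; untreated = 0%. Supernatant mixed with LDH substrate for 20 min, absorbance 490 nm against 690 nm reference. Triplicates, ≥4 independent repeats.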

[4] = biological target: T2, Bile acid receptor (Homo sapiens, UniProt Q96RI1); assay: Agonist activity at human full length FXR expressed in HeLa cells cotransfected with pSG5-human RXR after 24 hrs by Dual-Glo luciferase reporter gene assay; type: cell-based
T2 sequence (Q96RI1 whole entry): T1 sequence (whole entry)

[5] = biological target: T1, Bile acid receptor (Homo sapiens); assay: Partial agonist activity at FXR in human HepG2 cells assessed as induction of SHP gene expression at 0.1 uM after 24 hrs by qRT-PCR analysis (reference value: 100%); type: cell-based
Summary of the method: (§3)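 HepG2 (BSEP, SHP, OSTα) or HT-29 (IBABP) cells seeded at 2*10⁶/well, moved to MEM with 1% charcoal-stripped FCS for 24 h, then treated 24 h with 0.1 µM compound in 0.1% DMSO; CDCA 50 µM as reference. Total RNA extracted; qRT-PCR in duplicate, ≥4 independent experiments, comparative ΔΔCt quantification.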

[6] = biological target: T1, Bile acid receptor (Homo sapiens); assay: Partial agonist activity at FXR in human HepG2 cells assessed as induction of BSEP gene expression at 0.1 uM after 24 hrs by qRT-PCR analysis (reference value: 100%); type: cell-based; summary of the method: as §3
[7] = test system: HepG2; assay: Cytotoxicity against human HepG2 cells at 10 uM after 48 hrs by LDH assay (reference value: 0%); type: cell-based; settings: hepg2, 48 h; summary of the method: as §2
[8] = Metabolic stability in Sprague-Dawley rat liver microsomes assessed as compound remaining at 10 uM after 15 mins by HPLC analysis; type: ADME; settings: read-out: Stability
Summary of the method: (§4)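 Compound at 10 µM final, preincubated 5 min at 37 °C in 0.1 M phosphate buffer pH 7.4 with NADPH-regenerating system, then Sprague–Dawley rat liver microsomes added. Stopped with ice-cold methanol at 0, 15, 30, 60 min. Remaining parent quantified by phenyl-column HPLC (UV 330/254 nm) against an external calibration. Controls run without NADPH and with heat-inactivated microsomes.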

[9] = Cytotoxicity against human HepG2 cells assessed as cell proliferation at 5 uM after 48 hrs by WST-1 assay (Rvb =100%); type: cell-based; settings: read-out: Activity
Summary of the method: (§5)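 HepG2 seeded at 3*10⁴ cells/well in 10% FCS DMEM; after 24 h switched to 1% charcoal-stripped FCS and exposed to compound for 48 h. Revlotron 100 µM as positive control; Zileuton 100 µM and DMEM/1% DMSO as negative controls. WST reagent for 45 min, absorbance 450/620 nm, untreated set to 100%. Triplicates, ≥4 repeats.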

[10] = Cytotoxicity against human HepG2 cells assessed as cell proliferation at 10 uM after 48 hrs by WST-1 assay (Rvb =100%); type: cell-based; settings: read-out: Activity; summary of the method: as §5
[11] = biological target: T1, Bile acid receptor (Homo sapiens); assay: Partial agonist activity at FXR in human HepG2 cells assessed as induction of OST-alpha gene expression at 0.1 uM after 24 hrs by qRT-PCR analysis (reference value: 100%); type: cell-based; summary of the method: as §3
[12] = Cytotoxicity against human HepG2 cells assessed as cell proliferation at 50 uM after 48 hrs by WST-1 assay (Rvb =100%); type: cell-based; settings: read-out: Activity; summary of the method: as §5
[13] = Metabolic stability in Sprague-Dawley rat liver microsomes assessed as compound remaining at 10 uM after 60 mins by HPLC analysis; type: ADME; settings: read-out: Stability; summary of the method: as §4
[14] = Metabolic stability in Sprague-Dawley rat liver microsomes assessed as compound remaining at 10 uM by HPLC analysis; type: ADME; settings: read-out: Stability; summary of the method: as §4
[15] = biological target: T1, Bile acid receptor (Homo sapiens); assay: Partial agonist activity at FXR in human HT-29 cells assessed as induction of IBABP gene expression at 0.1 uM after 24 hrs by qRT-PCR analysis (reference value: 100%); type: cell-based; summary of the method: as §3
[16] = test system: HepG2; assay: Cytotoxicity against human HepG2 cells at 5 uM after 48 hrs by LDH assay (reference value: 0%); type: cell-based; settings: hepg2, 48 h; summary of the method: as §2
[17] = Metabolic stability in Sprague-Dawley rat liver microsomes assessed as compound remaining at 10 uM after 30 mins by HPLC analysis; type: ADME; settings: read-out: Stability; summary of the method: as §4
[18] = biological target: T1, Bile acid receptor (Homo sapiens); assay: Antagonist activity at human full length FXR expressed in HeLa cells cotransfected with pSG5-human RXR at 30 uM after 24 hrs by Dual-Glo luciferase reporter gene assay; type: cell-based
[19] = biological target: T1, Bile acid receptor (Homo sapiens); assay: Agonist activity at human full length FXR expressed in HeLa cells cotransfected with pSG5-human RXR at 30 uM after 24 hrs by Dual-Glo luciferase reporter gene assay; type: cell-based; summary of the method: as §1
[20] = biological target: T1, Bile acid receptor (Homo sapiens); assay: Agonist activity at human full length FXR expressed in HeLa cells cotransfected with pSG5-human RXR at 10 uM after 24 hrs by Dual-Glo luciferase reporter gene assay; type: cell-based; summary of the method: as §1
[21] = biological target: T1, Bile acid receptor (Homo sapiens); assay: Antagonist activity at human full length FXR expressed in HeLa cells cotransfected with pSG5-human RXR at 10 uM after 24 hrs by Dual-Glo luciferase reporter gene assay; type: cell-based
[22] = biological target: T2, Bile acid receptor; assay: Antagonist activity at human full length FXR expressed in HeLa cells cotransfected with pSG5-human RXR after 24 hrs by Dual-Glo luciferase reporter gene assay; type: cell-based
[23] = Solubility of the compound in 1% aqueous DMSO solution measured after 4 hrs by HPLC analysis; type: physicochemical

- Activity [1]: 12.3%
SMILES: CC(C)c1nc(-c2ccccc2)no1

- solubility [2]: 33 µg/mL (≈ 118 µM)
- EC50 [4]: 7.2 nM
- Activity [5]: 515%
- remaining at 0.25 h, 10 µM [8]: 84.6%
- Activity [11]: 339%
- remaining at 1 h, 10 µM [13]: 53.9%
- remaining at 10 µM [14]: 99.4%
- Activity [15]: 295%
- remaining at 0.5 h, 10 µM [17]: 71.3%
SMILES: Cc1ccccc1-c1noc(-c2cccc(C(=O)O)c2)n1
- Activity [3]: 15%
- Activity [6]: 395%
- Activity [7]: 0%
- viability at 48 h, 5 µM [9]: 109%
- viability at 48 h, 10 µM [10]: 87%
- viability at 48 h, 50 µM [12]: 86%
- Activity [16]: 0%

- inhibition [18]: inactive
- Activity [19]: inactive
SMILES: COc1ccc(-c2sc(-c3ccc(C)cc3)nc2O)cc1

- EC50 [4]: 220 nM
SMILES: Cc1ccccc1-c1noc(-c2ccc(C(=O)O)cc2)n1

- EC50 [4]: 530 nM
SMILES: c1ccc(-c2noc(-c3ccccc3)n2)cc1

- EC50 [4]: 120 nM
SMILES: COc1ccc(-c2nc(-c3ccccc3C)no2)cc1

- Activity [20]: inactive
- inhibition [21]: inactive
SMILES: Oc1ccc(-c2nc(-c3ccccc3)no2)cc1

- IC50 [22]: 16400 nM
SMILES: COc1ccc(-c2nc(-c3ccccc3)no2)cc1

- EC50 [4]: 350 nM
SMILES: Brc1ccc(-c2nc(-c3ccccc3)no2)cc1

- EC50 [4]: 2900 nM
SMILES: COc1ccc(-c2nc(-c3cccc(C(F)(F)F)c3)no2)cc1

- solubility [2]: 10.1 µg/mL (≈ 27.9 µM)
- EC50 [4]: 460 nM
- solubility at 4 h [23]: 9.98 µg/mL (≈ 27.6 µM)
SMILES: CCN(CC)c1ccc2cc(-c3nc(-c4ccccc4)no3)c(=O)oc2c1

- EC50 [4]: 410 nM
SMILES: Cc1ccc(-c2noc(-c3ccc(Cl)cc3)n2)cc1

Reference: ChEMBL document CHEMBL3588766 (Bioorg Med Chem, 2015)
